Screens: PubChem, several laboratories
T cruzi inh – blocks replication of Trypanosoma cruzi; inhibition, % (no concentration beside the values); hit rate 1.4% among 300,000; T. cruzi beta-gal in NIH3T3, luminescence, 90 h;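 active = mean inhibition across valid replicates above about 55%, limit read from the data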;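 note: signal also drops with host cell toxicity which is not excluded here; 0% = plate median of DMSO wells and 100% = zero luminescence signal; higher percent means less beta-gal luminescence so fewer parasites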
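Assay system: NIH/3T3 fibroblasts plus reporter T. cruzi. Amount: NIH/3T3 cells, 5,000 per well. Buffer or medium: DMEM, 2% fetal bovine serum. Doses: compound pinned at 50 nL/well, DMSO. Schedule: ≥90 h infection period, 3 h prior cell attachment. Signal: luminescent β-galactosidase signal after 60 min lysis. Read-out: parasite load inhibition, %.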
GRIN3A LBD mod – modulators (binders) of human NR3A ligand-binding domain | NR3A LBD differential scanning fluorimetry, Tm shift; 0% = protein alone, 100% = glycine-bound protein | Tm shift relative to glycine control, % at 25 µM | hit rate 2.5% among 340,000 | AID 1259313;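 active = melting temperature shift of at least 10% of the positive control shift, at one fixed dose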
Beta cell apopt – blocks beta cell apoptosis; INS-1E cytokine-induced death, ATP luminescence, 48 h; percent of positive-control rescue, neutral wells zero; protection from apoptosis, % (no concentration beside the values); hit rate 0.8% among 300,000; AID 435005;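 active = Every replicate reaches about 75%, or at least half do and their mean reaches it too, limit read from the data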;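 note: 0% = cytokine-treated negative control wells and 100% = positive control rescue; higher means more ATP so stronger rescue from cytokine killing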
CHOP inh – CHOP inhibition in unfolded protein response; CHO-K1 CHOP-promoter luciferase, tunicamycin-induced, 15-18 h; inhibition, % at 10 µM; hit rate 3.8% among 220,000; AID 2732;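 active = compounds that reduced the stress-induced luciferase reporter signal by more than about 70% of percent inhibition, limit read from the data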;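 note: 0% = tunicamycin plus vehicle and 100% = wells without tunicamycin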
PREPL inh – human PREPL enzyme inhibition; AID 2751; inhibition, % at 5.96 µM; hit rate 0.68% among 320,000; recombinant PREPL, fluorescence polarization activity-based probe; Q4J6C6; in the data active = inhibition above about 43%;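 note: 0% = enzyme with DMSO and 100% = wells lacking enzyme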
Target sequence (Q4J6C6 whole entry, looked up): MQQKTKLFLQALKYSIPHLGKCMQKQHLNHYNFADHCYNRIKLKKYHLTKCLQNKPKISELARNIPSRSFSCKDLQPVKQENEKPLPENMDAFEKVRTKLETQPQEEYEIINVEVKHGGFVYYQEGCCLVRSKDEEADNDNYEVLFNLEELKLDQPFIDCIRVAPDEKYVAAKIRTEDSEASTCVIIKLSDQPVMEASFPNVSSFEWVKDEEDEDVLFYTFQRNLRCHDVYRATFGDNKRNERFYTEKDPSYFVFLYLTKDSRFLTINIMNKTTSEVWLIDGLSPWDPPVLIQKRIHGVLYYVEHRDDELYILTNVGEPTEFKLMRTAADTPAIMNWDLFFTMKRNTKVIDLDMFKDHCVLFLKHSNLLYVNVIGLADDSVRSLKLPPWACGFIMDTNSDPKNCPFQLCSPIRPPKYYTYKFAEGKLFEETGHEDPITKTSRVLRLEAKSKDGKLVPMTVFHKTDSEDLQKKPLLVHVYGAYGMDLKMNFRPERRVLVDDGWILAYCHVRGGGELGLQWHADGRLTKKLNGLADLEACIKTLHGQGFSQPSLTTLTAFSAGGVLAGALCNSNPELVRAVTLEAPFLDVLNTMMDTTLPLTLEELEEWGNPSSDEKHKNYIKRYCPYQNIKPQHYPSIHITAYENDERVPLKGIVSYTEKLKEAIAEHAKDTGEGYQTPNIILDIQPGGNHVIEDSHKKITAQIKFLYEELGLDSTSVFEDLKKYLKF
CSC inhib – cancer stem cell inhibition; hit rate 1.1% among 300,000; inhibition, % at 7.5 µM; cancer stem cell-like cells viability, luminescence; in the data active = inhibition above about 75%; tested in HMLE shEcad cells
Numbers without * were called inactive; nt = not tested or not shown. Rows were chosen to be rich in hits. Some 6.7% of all compounds tested hit in one or more screens of this group.

SMILES | T cruzi inh | GRIN3A LBD mod | Beta cell apopt | CHOP inh | PREPL inh | CSC inhib
Cn1ccnc1SCC(=O)Nc1cccc(S(=O)(=O)N2CCCCC2)c1 | 3.6 | -0.6 | -15.2 | 18.2 | -1.4 | -11.2
C=CC[C@@H](CC(=O)N[C@H](CO)Cc1ccccc1)C(=O)N[C@@H](COC(=O)[C@@H](CC=C)CC(=O)OC(C)(C)C)Cc1ccccc1 | nt | -4.2 | 8.5 | nt | 7.5 | -9.4
CCN1CCN(C(CNS(=O)(=O)c2ccc(C)cc2)c2cccnc2)CC1 (stereo unspecified) | 21.8 | 3.7 | nt | nt | 13.3 | -5.2
OC1CCN(Cc2cccc(Oc3ccccc3)c2)CC1 | 67.6* | -1.3 | -3.9 | 11.8 | -11.1 | -12.9
CN(C)c1ccc(/C=C/c2nc3ccccc3c(=O)[nH]2)cc1 | -11.2 | -9.6 | 32.9 | nt | 19.6 | 83.6*
COc1ccc(C(=O)C2CCCN(Cc3ccc(C#CCCO)cc3)C2)cc1F (stereo unspecified) | 58.9* | 0.0 | 0.0 | 22.5 | 1.9 | -0.6
Cc1cccc(-n2ncc3c2CCCC3NC(=O)C2=CC(=O)CC(C)(C)O2)c1C (stereo unspecified) | 2.9 | 3.1 | nt | nt | 1.4 | -2.4
CC(C)c1nc(SCC(=O)Nc2ccc(N(C)C)cc2)c2ccccc2n1 | 8.7 | -1.9 | nt | -3.4 | 9.5 | 33.0
C=CCn1c(-c2ccccc2)ccc(C#N)c1=O | 17.5 | 3.5 | 5.1 | 91.4* | -22.6 | 6.6
CCOC(=O)c1nc(Nc2ccc(C(=O)O)cc2)c2ccccc2n1 | -8.4 | 13.6* | -5.2 | 11.4 | -10.6 | -3.6
O=C(NCc1ccco1)c1cc(-c2ccccc2)on1 | 20.4 | 10.5* | 12.5 | -2.8 | -3.2 | 12.3
Cc1cccc(/C=N/n2c(-c3cc(-c4ccccc4)n[nH]3)n[nH]c2=S)c1 | 8.8 | -2.0 | -4.6 | 74.8* | 6.0 | 2.1
O=C(Nc1ccc([N+](=O)[O-])cc1)c1ccc(S(=O)(=O)N2CCCC2)cc1 | 10.2 | 10.6* | -0.1 | nt | 5.5 | 0.3
Nc1ccc(C(=O)Nc2ccc3nc(-c4cccnc4)[nH]c3c2)cc1 | -1.9 | 12.6* | 1.7 | -7.8 | 11.1 | -6.2
O=C(c1ccco1)N1CCCC(c2nc3c(nnn3Cc3c(Cl)cccc3Cl)c(=O)[nH]2)C1 (stereo unspecified) | 13.9 | -0.3 | -2.5 | nt | 0.3 | -16.5
O=C(Nc1cc(S(=O)(=O)N2CCOCC2)ccc1O)c1ccc(NS(=O)(=O)c2ccc(Cl)s2)cc1 | -3.4 | 19.4* | -6.9 | -30.9 | 4.0 | -3.2
O=C(CCl)N=c1sccn1Cc1ccc(Cl)cc1Cl | 99.1* | -1.4 | 69.0 | -212.3 | -9.3 | -0.2
COc1ccc(C(=O)N/C(=C/c2cccs2)c2nc3ccccc3[nH]2)cc1OC | -6.7 | 0.4 | 0.8 | -8.3 | 2.1 | -1.7
O=C(NC1CCCCC1)C(c1cccnc1)N(C(=O)CCl)c1ccc(F)cc1 (stereo unspecified) | 5.5 | 2.1 | -5.5 | 88.1* | 9.8 | 99.3*
CCn1nc(C(=O)OCC(=O)c2c[nH]c3ccccc23)c2ccccc2c1=O | 0.4 | -2.2 | -1.6 | 41.5 | 17.0 | 0.2
O=C(Nc1ccc(F)cc1)c1nc(S(=O)(=O)Cc2ccccc2)ncc1Cl | -19.1 | -0.1 | 39.6 | nt | -13.8 | 107.9*
CN1CCN(S(=O)(=O)c2cccc(C(=O)Nc3cccc([N+](=O)[O-])c3)c2)CC1 | 2.6 | 16.9* | 1.2 | nt | 11.1 | -9.4
CCOC(=S)SCC(=O)Nc1nc(-c2ccccc2)cs1 | 7.4 | -17.0 | -0.3 | -41.9 | 19.6 | 57.9
Cc1ccc(NS(=O)(=O)c2ccc(NC(=O)c3ccc(-c4ccccc4)cc3)cc2)c(C)c1 | -0.6 | 10.1* | -5.5 | nt | -2.3 | -1.7
Cc1cccc(OC(=O)Cn2c(C(F)(F)F)nc3ccccc32)c1 | -4.4 | -0.9 | -5.5 | 5.2 | 3.4 | -5.1
SMILES | T cruzi inh | GRIN3A LBD mod | Beta cell apopt | CHOP inh | PREPL inh | CSC inhib
O=C(O)COc1ccccc1/C=N/NC(=O)CSc1nc2ccccc2n1Cc1ccc(Cl)cc1 | -5.7 | -2.1 | 4.8 | 7.4 | -35.7 | 9.1
CCC(C)Sc1ccc(-c2nc3ccc(C)cn3c2NCc2ccccc2)cc1OC (stereo unspecified) | 43.3 | -11.2 | 96.8* | nt | 7.1 | -12.7
COC(=O)c1sccc1NC(=O)Nc1cccc(F)c1 | -7.3 | 10.1* | -0.2 | 5.0 | -8.8 | -9.5
COc1ccc(-c2noc(N3CCCC(C(=O)Nc4ccc(C(C)=O)cc4)C3)n2)cc1 (stereo unspecified) | -2.8 | -12.0 | 4.4 | nt | 6.3 | 2.5
Cc1ccc(C)c(Cn2nnc3c(=O)[nH]c(C4CCN(C(=O)c5ccco5)CC4)nc32)c1 | 5.4 | 1.0 | 1.6 | nt | -3.5 | -5.9
Cc1ccccc1OCC(=O)N/N=C/c1ccc([N+](=O)[O-])o1 | 60.8* | 0.2 | 7.4 | -37.8 | 17.0 | -8.5
COC(=O)c1cc(S(=O)(=O)NCCN2CCN(c3ccccc3F)CC2)c[nH]1 | 3.3 | 0.7 | -0.4 | nt | 8.9 | -2.2
CCCCn1c(N)c(N(CC(C)C)C(=O)CSCC(=O)Nc2ccc(C)cc2)c(=O)[nH]c1=O | nt | 2.5 | -2.2 | nt | 5.6 | nt
O=C(CSc1nnc(-c2ccc(F)cc2)o1)Nc1ccc(S(=O)(=O)N2CCCCCC2)cc1 | 22.8 | 9.2 | 7.4 | 84.2* | 0.7 | 7.7
COc1ccc(NS(=O)(=O)c2ccc3nc(COc4ccc(Cl)c(C)c4)[nH]c3c2)cc1 | 26.7 | 28.6* | 46.8 | 62.4 | -17.3 | 11.3
CC(=O)N1c2ccccc2C(C)(c2ccccc2)CC1(C)C (stereo unspecified) | 16.5 | 0.9 | 9.0 | 35.8 | -0.5 | 4.2
N#C/C(=C\c1ccccc1O)C(=O)Nc1ccccn1 | -3.8 | 0.9 | -5.8 | nt | 9.1 | 1.7
Nc1nc(-c2ccccc2)ns1 | nt | 12.6* | nt | nt | nt | nt
Cc1csc2nc3cc(C(N)=O)ccc3c(=O)n12 | -20.1 | -4.7 | -7.5 | -18.6 | 6.1 | -6.2
CC(C)C[C@H](NC(=O)C1CCN(S(=O)(=O)c2ccccc2)CC1)C(=O)NCc1ccccn1 | -4.5 | -0.7 | 2.0 | nt | -1.3 | -0.7
CC(=O)c1ccc(N2CCN(c3ccc(S(=O)(=O)NCCCN(C)C)cc3[N+](=O)[O-])CC2)cc1 | 52.6 | -1.0 | 21.9 | 18.5 | 21.1 | 81.5*
Cc1cn(S(=O)(=O)c2cc(Br)ccc2Br)cn1 | -0.8 | 10.0* | -2.6 | 31.6 | -5.2 | -2.3
O=C(Nc1cc(Cl)ccc1-n1cncn1)c1cc(F)c(F)c(F)c1F | 6.1 | 4.5 | nt | nt | -3.8 | 1.1
Cc1cccc(C(=O)NNC2=C(C(=O)C(F)(F)F)CCC2)c1O | 1.1 | -1.8 | 48.5 | 43.0 | 3.2 | 110.1*
O=C(NCCc1ccccc1)[C@@H]1CC=C[C@@H]2CCN(C3CCCCC3)C(=O)[C@@H]21 | 5.7 | 0.6 | -5.5 | nt | -6.8 | -6.7
CCN(CCn1cccn1)C(=O)c1cc(COc2cc(C)ccc2C)on1 | 11.6 | -0.5 | -1.1 | nt | nt | -2.1
CCOC(=O)/C(=N\Nc1ccc(Cl)cc1)c1csc(Nc2ccccc2)n1 | 64.6* | 26.7* | 15.5 | -3.1 | 11.0 | -7.2
COc1cccc(NC(=O)CSc2nc(O)c(C)c(=O)n2-c2ccc(C)cc2)c1 | -8.3 | -4.4 | -3.7 | nt | 0.3 | -6.7
COc1ccc(C(=O)Nc2ccc(N3CCN(C(=O)c4ccccc4C)CC3)cc2)cc1 | 7.2 | -5.0 | 0.5 | nt | 14.0 | 15.0
COC(=O)C[C@](O)(CCCC(C)(C)O)C(=O)O[C@@H]1C(OC)=C[C@]23CCCN2CCc2cc4c(cc2[C@H]13)OCO4 | 41.5 | nt | 77.9* | nt | -1.3 | 98.3*
C=C1C(O)[C@@H]2O[C@]3(CC[C@H](/C=C/C(C)[C@@H]4CC(C)=CC5(O[C@H](C[C@@](C)(O)CO)CCC5O)O4)O3)CC[C@H]2O[C@@H]1C(O)CC(C)[C@H]1OC2(CCCCO2)CCC1C (stereo partly specified) | nt | -3.4 | 76.4* | nt | 15.2 | nt
CCCn1c(C(O)c2ccc(OC)c(OC)c2)nc2ccccc21 (stereo unspecified) | 1.1 | -2.2 | 2.4 | nt | 3.5 | 1.3
CCn1c(=O)c([N+](=O)[O-])c(N2CCSCC2)c2ccccc21 | 13.7 | -0.5 | -4.0 | 36.8 | 10.0 | 10.6
